Experimental data published in ChEMBL document CHEMBL2069227, “Cycloartane-type triterpenes from the leaves of Homonoia riparia with VEGF-induced angiogenesis inhibitory activity” (J Nat Prod, 2012).
Activity calls are given as the source filed them. The calls are words filed in the database; no cut-off is given here.

Experiments:
Rattus norvegicus [1] = test: Inhibition of VEGF-induced vascular permeability in intradermally dosed Sprague-Dawley rat assessed as reduction in extravasation of Evans blue dye by Miles assay; type: functional, organism-based
Summary of the method: (§1)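 Male Sprague–Dawley rats (250–300 g) were anesthetized and shaved, then re-anesthetized 2–3 days later and given 150 μL 1% Evans blue i.v. After 15 min, 15 μL was injected intradermally: VEGF (100 ng/mL), compound (1, 5 or 10 μg/mL) in PBS, or PBS alone. Skin was dissected after 1 h, dye eluted with formamide at 56 °C, and OD read at 620 nm. n = 3 at 10 μg/mL.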

Rattus norvegicus [2] = test: Inhibition of VEGF-induced vascular permeability in intradermally dosed Sprague-Dawley rat assessed as reduction in extravasation of Evans blue dye at 10 ug/ml by Miles assay; type: functional; summary of the method: as §1
HUVEC [3] = test: Inhibition of VEGF-induced angiogenesis in HUVECs assessed as reduction in capillary-like tube formation on matrigel at 12.5 uM incubated for 6 hrs by fluorescence microscopy; type: functional; conditions: Homo sapiens
Summary of the method: (§2)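 HUVECs were cultured to the supplier's standard protocol. 5 × 10^4 cells were plated on basement membrane extract in medium with VEGF (10 ng/mL), with or without compound, and incubated 6 h. Cells were stained with 2 μM Calcein AM in PBS for 30 min. Tubes were imaged by fluorescence microscopy and quantified by image analysis against untreated cultures. Means ± SD, n = 3.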

HUVEC [4] = test: Inhibition of VEGF-induced angiogenesis in HUVECs assessed as reduction in capillary-like tube formation on matrigel at 25 uM incubated for 6 hrs by fluorescence microscopy; type: functional; conditions: Homo sapiens; summary of the method: as §2
HUVEC [5] = test: Toxicity in HUVECs at 12.5 uM; type: cell-based; conditions: human
HUVEC [6] = test: Toxicity in HUVECs at 25 uM; type: cell-based; conditions: human

C=C(CC[C@@H](C)[C@H]1CC[C@@]2(C)[C@@H]3[C@@H](O)[C@@H](O)[C@H]4C(C)(C)[C@@H](O)CC[C@@]45C[C@@]35CC[C@]12C)C(C)C
inhibition (Rattus norvegicus [1]): inactive

C=C(CC[C@@H](C)[C@H]1[C@@H](O)C[C@@]2(C)[C@@H]3C[C@@H](O)[C@H]4C(C)(C)[C@@H](O)CC[C@@]45C[C@@]35CC[C@]12C)C(C)C (relative stereo)
inhibition (Rattus norvegicus [1]): inactive

C=C(CC[C@@H](C)[C@H]1CC[C@@]2(C)[C@@H]3[C@@H](O)[C@@H](O)[C@H]4C(C)(C)[C@@H](O[C@@H]5OC[C@@H](O)[C@H](O)[C@H]5O)CC[C@@]45C[C@@]35CC[C@]12C)C(C)C (relative stereo)
inhibition (Rattus norvegicus [1]): inactive

C=C(CC[C@@H](C)[C@H]1[C@@H](O)C[C@@]2(C)[C@@H]3[C@@H](O)C[C@H]4C(C)(C)[C@@H](O[C@@H]5OC[C@@H](O)[C@H](O)[C@H]5O)CC[C@@]45C[C@@]35CC[C@]12C)C(C)C
inhibition (Rattus norvegicus [1]): Dose-dependent effect

C=C(CC[C@@H](C)[C@H]1[C@@H](O)C[C@@]2(C)[C@@H]3[C@@H](O)[C@@H](O)[C@H]4C(C)(C)[C@@H](O[C@@H]5OC[C@@H](O)[C@H](O)[C@H]5O)CC[C@@]45C[C@@]35CC[C@]12C)C(C)C
inhibition (Rattus norvegicus [1]): Dose-dependent effect | inhibition (INH) (Rattus norvegicus [2]): 64% | inhibition at 12.5 µM (HUVEC [3]): 28.5% | inhibition at 25 µM (HUVEC [4]): 59.5% | Activity (HUVEC [5]): Non-toxic | Activity (HUVEC [6]): Non-toxic

C=C(CC[C@@H](C)[C@H]1[C@@H](O)C[C@@]2(C)[C@@H]3C[C@@H](O)[C@H]4C(C)(C)[C@@H](O[C@@H]5OC[C@@H](O)[C@H](O)[C@H]5O)CC[C@@]45C[C@@]35CC[C@]12C)C(C)C (relative stereo)
inhibition (Rattus norvegicus [1]): Dose-dependent effect
